These results are taken from ChEMBL document CHEMBL1125621, “Muscarinic receptor binding and activation of second messengers by substituted N-methyl-N-[4-(1-azacycloalkyl)-2-butynyl]acetamides” (1991).

Assay [1] has as its target Muscarinic acetylcholine receptor M3 (Mus musculus) (UniProt Q9ERZ3). As to the kind of experiment: Increase in phosphoinositide (PI) metabolism in A9L-cholinergic receptor, muscarinic 3 expressing cells was measured at 100 uMolar. Type of assay: functional. The conditions noted are these: 100 uM. The method, boiled down:
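A9L fibroblasts transfected with m3 receptor, grown in DMEM with 10% newborn calf serum. Labeled overnight with [3H]myo-inositol, preincubated 5 min at 37 °C in 10 mM LiCl DMEM-Hepes. Compound at 100 μM final, 30 min at 37 °C. Labeled inositol phosphates extracted by ion exchange. Result expressed as percent of the oxotremorine-M response, duplicate determinations.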

Assay [2] has as its target T1, Muscarinic acetylcholine receptor (Rattus norvegicus) (UniProt P08482+P08483+P08485+P08911+P10980). Kind of assay: Displacement of [3H]N-methylscopolamine ([3H]NMS) binding at muscarinic acetylcholine receptor in rat cerebral cortical membranes. To be noted: Membrane. The arrangement: concentration or dose not given beside the values. Type of assay: cell membranes. The method in brief:
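Rat (Sprague-Dawley, either sex, 200 g) forebrain membranes, homogenized and washed in 50 mM sodium phosphate pH 7.4. 200-300 μg membrane incubated with 0.5 nM [3H]NMS plus compound (single concentration, 100 μM) in phosphate-buffered saline, 60 min at 37 °C. Filtered on glass fiber, scintillation counted. Nonspecific binding defined with 1 μM atropine. Triplicate. Reported as percent displacement.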

In assay [3] the test system is A9. As to the kind of experiment: Increase in phosphoinositide (PI) metabolism in A9L-m1 cells at 100 uM. Type of assay: functional, Mus musculus.
Assay [4] can be described thus: The percent inhibition of cyclic AMP(cAMP) formation in NG108-15 cells expressed in m40AChR was measured; i=inactive (< 2%). To be noted: Mus musculus.
The target in assay [5] is T1, Muscarinic acetylcholine receptor (Rattus norvegicus). As to the kind of experiment: Evaluated for displacement of [3H]oxotremorine-M binding ([3H]OXO-M) at muscarinic acetylcholine receptor in rat forebrain membranes. Type of assay: cell membranes. The arrangement: concentration or dose not given beside the values. To be noted: Membrane. The method, boiled down: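 Sprague-Dawley rat forebrain membranes. Incubated with 2.7 nM [3H]Oxo-M in 50 mM NaPO4, 2 mM MgCl2, pH 7.4, 20 min at 37 °C. Filtered on glass fiber presoaked in 0.05% polyethylenimine. Nonspecific binding defined with 1 μM atropine. Single concentration 1 μM, triplicate, averaged over two to five trials. Read-out is percent displacement of specific binding.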
A general note: Loss of bound radioactivity is the signal in a displacement assay; it reports binding, not function.

In assay [6] the test system is A9. As to the kind of experiment: The increase in phosphoinositide (PI) metabolism in A9L-m1 cells was measured at 100 uM; i = inactive. To be noted: Mus musculus. Type of assay: functional, cell-based. The method in brief:
(§1)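 A9L fibroblasts transfected with m1 or m3 receptor, grown in DMEM with 10% newborn calf serum. Labeled overnight with [³H]myo-inositol, preincubated 5 min at 37 °C in 10 mM LiCl in DMEM-Hepes, then exposed to compound at 100 μM final for 30 min. Inositol phosphates extracted by ion exchange. Result expressed as percent of Oxo-M response; duplicate determinations.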

Assay [7] is described as follows: The percent inhibition of cyclic AMP(cAMP) formation in NG108-15 cells at 100 uM. To be noted: Mus musculus.
Assay [8] concerns the target T1, Muscarinic acetylcholine receptor (Rattus norvegicus). Kind of assay: Compound was evaluated for displacement of [3H]N-methylscopolamine ([3H]NMS) binding at muscarinic acetylcholine receptor in rat cerebral cortical membranes. Type of assay: cell membranes. To be noted: Membrane. The method in brief: (§2)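 Rat cerebral cortical membranes, 200-300 μg per tube, incubated with 0.5 nM [³H]NMS and test compound at a single concentration of 100 μM in phosphate-buffered saline, 60 min at 37 °C. Glass fiber filtration and scintillation counting. Nonspecific binding taken with 1 μM atropine and subtracted. Triplicates; result given as percent displacement of specific binding.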

For assay [9] the target is unchanged. Kind of assay: Compound was evaluated for displacement of [3H]oxotremorine-M binding ([3H]OXO-M) at muscarinic acetylcholine receptor in rat forebrain membranes. The conditions noted are these: Membrane. It is filed as cell membranes. The method, boiled down:
(§3)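 Forebrain membranes from Sprague-Dawley rats, prepared in 50 mM sodium phosphate pH 7.4. Incubated with 2.7 nM [³H]Oxo-M and test compound at a single concentration of 1 μM in 50 mM NaPO₄, 2 mM MgCl₂, pH 7.4, 20 min at 37 °C. Filters presoaked in polyethylenimine; nonspecific binding with 1 μM atropine. Percent displacement, mean of two to five trials.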

Assay [10] has the same target. Kind of assay: compound was evaluated for displacement of [3H]oxotremorine-M binding ([3H]OXO-M) at muscarinic acetylcholine receptor in rat forebrain membranes; i = inactive (< 1%). The conditions noted are these: Membrane. Type of assay: cell membranes. The method, boiled down: as §3
In assay [11] the test system is A9. As to the kind of experiment: The increase in phosphoinositide (PI) metabolism in A9L-m3 cells was measured at 100 uM; i = inactive. It is filed as functional, cell-based. To be noted: Mus musculus. The method in brief:
as §1

Assay [12] addresses T1, Muscarinic acetylcholine receptor (Rattus norvegicus). As to the kind of experiment: compound was evaluated for displacement of [3H]N-methylscopolamine ([3H]NMS) binding at muscarinic acetylcholine receptor in rat cerebral cortical membranes; i = inactive (< 1%). Type of assay: cell membranes. To be noted: Membrane. The method, boiled down:
as §2

Molecules are shown by their SMILES. Calls of active or inactive are those of the source.

Chain of Muscarinic acetylcholine receptor M3 (Mus musculus) (Q9ERZ3 whole entry): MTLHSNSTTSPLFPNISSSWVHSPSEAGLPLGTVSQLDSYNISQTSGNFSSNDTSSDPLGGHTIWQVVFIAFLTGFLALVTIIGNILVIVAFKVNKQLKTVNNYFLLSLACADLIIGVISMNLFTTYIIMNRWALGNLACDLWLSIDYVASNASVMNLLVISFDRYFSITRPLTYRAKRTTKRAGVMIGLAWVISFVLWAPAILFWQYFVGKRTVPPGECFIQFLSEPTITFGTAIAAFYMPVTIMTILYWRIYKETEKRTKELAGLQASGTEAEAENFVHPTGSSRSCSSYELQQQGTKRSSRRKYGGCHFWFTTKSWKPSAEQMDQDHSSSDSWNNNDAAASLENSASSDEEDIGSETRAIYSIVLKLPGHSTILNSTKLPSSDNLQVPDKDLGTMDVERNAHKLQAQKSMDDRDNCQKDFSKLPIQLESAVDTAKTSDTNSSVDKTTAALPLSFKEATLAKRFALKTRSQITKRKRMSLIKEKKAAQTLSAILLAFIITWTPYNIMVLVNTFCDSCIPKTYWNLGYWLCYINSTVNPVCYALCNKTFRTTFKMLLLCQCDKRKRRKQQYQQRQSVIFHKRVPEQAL

As to `CC(=O)N(C)CC#CCN1CCC(OC(=O)c2ccccc2)C1.O=C(O)C(=O)O` (centres undefined), the PI turnover in assay [1] stood at 4; in assay [3], 1.4. Besides, the Displacement came out at 57.4% in [2] and 39.1% in assay [5]. In addition, in assay [4], the inhibition (as a rule, the percentage by which the read-out fell short of the control) is “inactive”.
In [1], `CC(=O)N(C)CC#CCN1CCC(O)CC1` registered a PI turnover of 2.6. The Displacement in [2] came out at 3.8%; in [5], 9.2%. Besides, the PI turnover entry in [6] was “inactive”.
Regarding `CC(=O)N(C)CC#CCN1CCC(CO)CC1.O=C(O)C(=O)O`, the inhibition in assay [7] is 4.8%. The PI turnover was found to be 16 in assay [1] and 8.8 in [3]. For the same compound, the Displacement was 10.2% in assay [2] and 14.7% in [5].
With `CC(=O)N(C)CC#CCN1CCCC(CO)C1` (centres undefined), the PI turnover in [1] worked out at 2.8. The Displacement in [2] came out at 45%; in assay [5] it was 22.4%. The PI turnover entry in assay [6] is “inactive”.
With `CC(=O)N(C)CC#CCN1CCCC1`, in [7], the inhibition amounted to 100%. The PI turnover in assay [1] worked out at 41.6; in [3] it was 52.5. The values for the Displacement in assay [2] and in assay [5] were 89.4% and 94.7%, respectively.
In assay [7], `CCOC(=O)C1CCCCN1CC#CCN(C)C(C)=O.O=C(O)C(=O)O` (centres undefined) had an inhibition of 44.1%. The PI turnover in [1] is 15.2; in [3] it was 12.8. The Displacement in assay [2] was 5.8%; in [5], 24.9%.
Take `CC(=O)N(C)CC#CCN1CCC[C@@H]1CF.O=C(O)C(=O)O`: the inhibition in assay [7] was 38.6%. Further, the PI turnover turned out to be 10.4 in assay [1] and 7.2 in [3]. Further, the figures for the Displacement in assay [2] and in assay [5] were 67.2% and 61.5%, respectively.
As for `CC(=O)N(C)CC#CCN1CCCCC1CO.O=C(O)C(=O)O` (centres undefined), the PI turnover in assay [1] amounted to 12.5; in assay [3] it was 7.3. Also, the Displacement in assay [2] was 31.2%; in [5], 20.4%. The inhibition result in assay [4] is “inactive”.
In assay [7], `COC[C@@H]1CCCN1CC#CCN(C)C(C)=O.O=C(O)C(=O)O` came in with an inhibition of 15.4%. Further, the PI turnover is 5.5 in assay [1] and 6.2 in assay [3]. This compound also showed a Displacement in assay [2] of 52%.
`CC(=O)OC[C@H]1CCCN1CC#CCN(C)C(C)=O`: the results for the Displacement in [8] and in [9] were 61.6% and 42.1%, respectively. This compound also returned a PI turnover in assay [1] of 2.6. For the same compound, the inhibition result in [4] was “inactive”. Moreover, the PI turnover entry in assay [6] is “inactive”.
`CC(=O)N(C)CC#CCN1CCC(OS(=O)(=O)c2ccc(C)cc2)C1.O=C(O)C(=O)O` (centres undefined): the inhibition in assay [7] amounted to 83.6%. Besides, the PI turnover in [1] and in [3] was 23.1 each time. In addition, the Displacement worked out at 51.6% in assay [2] and 64.8% in assay [5].
With `CC(=O)N(C)CC#CCN1CCN(C(C)=O)CC1.O=C(O)C(=O)O`, the Displacement entry in assay [10] was “inactive”. The PI turnover came to 3.1 in assay [1] and 1 in [3]. Moreover, in assay [2], the Displacement was found to be 59.2%. Besides, the inhibition entry in [4] is “inactive”.
As to `CCOC(=O)C1CCN(CC#CCN(C)C(C)=O)CC1.O=C(O)C(=O)O`, the PI turnover is 8.8 in assay [1] and 3.3 in [3]. The Displacement in assay [2] is 47.5%; in assay [5], 32.1%. Besides, the inhibition result in assay [4] was “inactive”.
`CC(=O)N(C)CC#CCN1CCC(F)CC1` registered a Displacement in [2] of 18.8%.
For the compound `CC(=O)N(C)CC#CCN1CCCCC1`, the PI turnover in assay [1] is 5.6. Further, the values for the Displacement in assay [2] and in [5] were 83.4% and 68.9%, respectively. Further, in assay [4], the inhibition entry was “inactive”. The PI turnover entry in assay [6] is “inactive”.
For the compound `CC(=O)N(C)CC#CCN1CCC(O)C1.O=C(O)C(=O)O` (centres undefined), the inhibition in assay [7] is 22.5%. Further, the PI turnover in [1] was 7.4; in assay [3], 17.1. Moreover, the Displacement in [2] is 21.5%; in assay [5] it was 39.9%.
The matching figures for `CCOC(=O)C1CCCN(CC#CCN(C)C(C)=O)C1.O=C(O)C(=O)O` (centres undefined): 23.6%, 12.9, 6.6, 39.8% and 31.2%.
Consider `CC(=O)N(C)CC#CCN1CCCC(O)C1` (centres undefined), for which the inhibition in [7] worked out at 3.4%. The compound also gave a PI turnover in assay [1] of 4.9. For the same compound, the Displacement came to 21.7% in assay [2] and 9.1% in [5]. For the same compound, the PI turnover entry in assay [6] is “inactive”.
As to `C[N+](C)(C)CCOC(N)=O`, in [1], the PI turnover is 86.1.
On to `CC(=O)N(C)CC#CCN1CCC1.O=C(O)C(=O)O`, for which, in assay [7], the inhibition came out at 95.7%. Besides, the PI turnover in [1] stood at 59.8; in assay [3] it was 61.3. The values for the Displacement in assay [2] and in assay [5] were 38% and 94%, respectively.
`CC(=O)N(C)CC#CCN1CCC(CCO)CC1.O=C(O)C(=O)O`: the Displacement in assay [2] amounted to 16.3%; in assay [5], 11%. In assay [3], the PI turnover is listed as 3.3. Also, the inhibition entry in [4] is “inactive”.
As to `O=C1CCCN1CC#CCN1CCCC1`, the PI turnover in assay [1] is 35.6.
With `CC(=O)N(C)CC#CCN1CCN(CCO)CC1`, the PI turnover result in assay [11] and in [6] was “inactive” throughout. For the same compound, the Displacement in [2] turned out to be 9.3%; in assay [5], 22.3%. In addition, the inhibition result in assay [4] was “inactive”.
Turning to `CC(=O)N(C)CC#CCN1CCC(OS(C)(=O)=O)C1.O=C(O)C(=O)O` (centres undefined), in assay [7], the inhibition was 38.5%. The PI turnover in assay [1] is 17.2; in assay [3], 10.4. In addition, the results for the Displacement in assay [2] and in assay [5] were 20.2% and 25.2%, respectively.
For the compound `CC(=O)N(C)CC#CCN1CCC(C(=O)O)CC1`, the Displacement result in [12] is “inactive”. Besides, the inhibition in [7] turned out to be 17.5%. This compound also yielded a PI turnover in assay [1] of 5.2. For the same compound, the PI turnover result in assay [6] is “inactive”. The Displacement in [5] was found to be 26.8%.
On to `CC(=O)N(C)CC#CCN1CCNCC1.O=C(O)C(=O)O`, for which the inhibition in assay [7] was 16.8%. The PI turnover in [1] was 12; in assay [3], 18.2. The Displacement in assay [2] turned out to be 51.2%; in assay [5], 33.8%.
With `CC(=O)N(C)CC#CCN1CCC[C@@H]1CO.O=C(O)C(=O)O`, the PI turnover turned out to be 4.8 in assay [1] and 2.6 in assay [3]. Moreover, the results for the Displacement in [2] and in assay [5] were 56.2% and 39.7%, respectively. The inhibition result in assay [4] was “inactive”.
Regarding `CC(=O)N(C)CC#CCN1CCC(F)C1.O=C(O)C(=O)O` (centres undefined), in assay [7], the inhibition was 8.9%. The PI turnover in [1] is 7.9; in assay [3], 11.3. For the same compound, the Displacement in assay [2] came to 29%; in assay [5], 38.1%.
`CC(=O)N(C)CC#CCN1CCC[C@H]1CO.O=C(O)C(=O)O`: the PI turnover in assay [1] amounted to 4.7; in assay [3] it was 5.1. The values for the Displacement in [2] and in [5] were 33.1% and 25%, respectively. Besides, in assay [4], the inhibition entry was “inactive”.
